Active and inactive are the calls of the source.
Columns and labels:
Format in all cases: functional, organism-based
Rattus norvegicus [1] = test: Reduction in proliferating cell nuclear antigen expression in prostate tissue in BPH-induced Sprague-Dawley rat model at 5 mg/kg, po daily for 4 weeks by Western blot analysis
Rattus norvegicus [2] = test: Reduction in prostate weight in BPH-induced Sprague-Dawley rat model at 5 mg/kg, po daily for 4 weeks in presence testosterone propionate of 10 mg/kg, intramuscular injection for 4 weeks; settings: Prostate gland
Rattus norvegicus [3] = test: Reduction in proliferating cell nuclear antigen in prostate tissue expression in BPH-induced Sprague-Dawley rat model at 1 mg/kg, ip daily for 4 weeks by Western blot analysis
How it was run: (§1)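 Prostate homogenized in lysis buffer, 30 μg protein run on SDS-PAGE, PVDF blot, antibody probing, ECL detection, β-actin internal control, densitometry. Mean ± SEM, n = 6 rats/group; one-way ANOVA with Dunnett's test.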

Rattus norvegicus [4] = test: Reduction in 5alpha-reductase mRNA level in prostate tissue in BPH-induced Sprague-Dawley rat model at 1 mg/kg, ip daily for 4 weeks by quantitative real-time PCR analysis; settings: Prostate gland
How it was run: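 Prostate tissue 5α-reductase 2 mRNA quantified by real-time PCR in male Sprague-Dawley rats given testosterone propionate 10 mg/kg im daily for 4 weeks plus daily treatment; mean ± SEM, n = 6 rats/group.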

Rattus norvegicus [5] = test: Reduction in thickness of epithelium tissue in prostate tissue in BPH-induced Sprague-Dawley rat model at 1 mg/kg, ip daily for 4 weeks by Hematoxylin and eosin staining based microscopy; settings: Prostate gland
How it was run: (§2)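 Prostates fixed in 4% buffered formalin, paraffin embedded, cut at 4 μm, stained with H&E and imaged at original magnification 40×. Epithelial thickness measured by pathologists. Rats received testosterone propionate 10 mg/kg im daily for 4 weeks with daily treatment; n = 6 per group.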

Rattus norvegicus [6] = test: Reduction in iNOS expression in prostate tissue in BPH-induced Sprague-Dawley rat model at 1 mg/kg, ip daily for 4 weeks by Western blot analysis; settings: Prostate gland
Rattus norvegicus [7] = test: Reduction in COX2 expression in prostate tissue in BPH-induced Sprague-Dawley rat model at 1 mg/kg, ip daily for 4 weeks by Western blot analysis; settings: Prostate gland; how it was run: as §1
Rattus norvegicus [8] = test: Reduction in procaspase 3 expression in prostate tissue in BPH-induced Sprague-Dawley rat model at 1 mg/kg, ip daily for 4 weeks by Western blot analysis; settings: Prostate gland; how it was run: as §1
Rattus norvegicus [9] = test: Reduction in PARP1 expression in prostate tissue in BPH-induced Sprague-Dawley rat model at 1 mg/kg, ip daily for 4 weeks by Western blot analysis; settings: Prostate gland; how it was run: as §1
Rattus norvegicus [10] = test: Reduction in Bcl2 expression in prostate tissue in BPH-induced Sprague-Dawley rat model at 1 mg/kg, ip daily for 4 weeks by Western blot analysis; settings: Prostate gland
Rattus norvegicus [11] = test: Reduction in Bcl-xL expression in prostate tissue in BPH-induced Sprague-Dawley rat model at 1 mg/kg, ip daily for 4 weeks by Western blot analysis; settings: Prostate gland; how it was run: as §1
Rattus norvegicus [12] = test: Increase in Bax expression in prostate tissue in BPH-induced Sprague-Dawley rat model at 1 mg/kg, ip daily for 4 weeks by Western blot analysis; settings: Prostate gland; how it was run: as §1
Rattus norvegicus [13] = test: Reduction in Bcl2 to Bax ratio in prostate tissue in BPH-induced Sprague-Dawley rat model at 1 mg/kg, ip daily for 4 weeks by Western blot analysis; settings: Prostate gland
How it was run: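 Male Sprague-Dawley rats, BPH induced by daily im testosterone propionate 10 mg/kg for 4 weeks with daily dosing. Prostate lysate (30 μg protein) Western blotted; Bax and Bcl-2 band densities normalized to β-actin and expressed as Bax/Bcl-2 ratio. Mean ± SEM, n = 6 rats/group.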

Rattus norvegicus [14] = test: Reduction in prostate cell proliferation and gland development in BPH-induced Sprague-Dawley rat model at 1 mg/kg, ip daily for 4 weeks by Hematoxylin and eosin staining based microscopy; how it was run: as §2
Rattus norvegicus [15] = test: Reduction in prostate weight in BPH-induced Sprague-Dawley rat model at 1 mg/kg, ip daily for 4 weeks in presence testosterone propionate of 10 mg/kg, intramuscular injection for 4 weeks; settings: Prostate gland

Measured: inhibition

CC(C)(C)NC(=O)[C@H]1CC[C@H]2[C@@H]3CC[C@H]4NC(=O)C=C[C@]4(C)[C@H]3CC[C@]12C
active: Rattus norvegicus [1] | Rattus norvegicus [2]

Oc1ccc(/C=C/c2cc(O)cc(O)c2)cc1
not listed: Rattus norvegicus [1] | Rattus norvegicus [2]
active: all other assays above

— ChEMBL document CHEMBL3576780, “Effects of resveratrol on benign prostatic hyperplasia by the regulation of inflammatory and apoptotic proteins” (2015)
